From ChEMBL document CHEMBL3779817, “Investigations on the 4-Quinolone-3-carboxylic Acid Motif. 7. Synthesis and Pharmacological Evaluation of 4-Quinolone-3-carboxamides and 4-Hydroxy-2-quinolone-3-carboxamides as High Affinity Cannabinoid Receptor 2 (CB2R) Ligands with Improved Aqueous Solubility” (J Med Chem, 2016)
≈ marks a conversion by molar mass, not a printed value.

What was measured:
[1] = Cytotoxicity against mouse NIH/3T3 cells assessed as cell viability after 24 hrs by neutral red uptake test; format: cell-based; settings: NIH3T3, 24 h
[2] = biological target: T1, Cannabinoid receptor 2 (Homo sapiens, UniProt P34972); assay: Displacement of [3H]-CP-55940 from human recombinant CB2 receptor expressed in HEK293 cells after 90 mins by Competition binding assay; format: cell-based
T1 sequence (P34972 whole entry): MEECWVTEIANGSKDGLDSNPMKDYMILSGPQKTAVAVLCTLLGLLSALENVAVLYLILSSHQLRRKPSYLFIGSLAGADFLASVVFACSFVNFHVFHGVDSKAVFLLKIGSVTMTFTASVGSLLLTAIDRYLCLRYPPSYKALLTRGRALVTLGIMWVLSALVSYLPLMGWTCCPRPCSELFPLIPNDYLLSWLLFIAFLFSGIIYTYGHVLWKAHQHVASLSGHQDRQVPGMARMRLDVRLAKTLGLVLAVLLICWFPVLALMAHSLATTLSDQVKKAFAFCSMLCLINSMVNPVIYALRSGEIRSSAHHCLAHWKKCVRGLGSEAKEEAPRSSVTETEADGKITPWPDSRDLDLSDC

[3] = species on record: Homo sapiens; assay: Selectivity index, ratio of Ki for recombinant human CB1 receptor to Ki for recombinant human CB2 receptor
[4] = biological target: Cannabinoid receptor 1 (Homo sapiens) (UniProt P21554); settings: HEK293
Sequence of Cannabinoid receptor 1 (Homo sapiens) (P21554 whole entry): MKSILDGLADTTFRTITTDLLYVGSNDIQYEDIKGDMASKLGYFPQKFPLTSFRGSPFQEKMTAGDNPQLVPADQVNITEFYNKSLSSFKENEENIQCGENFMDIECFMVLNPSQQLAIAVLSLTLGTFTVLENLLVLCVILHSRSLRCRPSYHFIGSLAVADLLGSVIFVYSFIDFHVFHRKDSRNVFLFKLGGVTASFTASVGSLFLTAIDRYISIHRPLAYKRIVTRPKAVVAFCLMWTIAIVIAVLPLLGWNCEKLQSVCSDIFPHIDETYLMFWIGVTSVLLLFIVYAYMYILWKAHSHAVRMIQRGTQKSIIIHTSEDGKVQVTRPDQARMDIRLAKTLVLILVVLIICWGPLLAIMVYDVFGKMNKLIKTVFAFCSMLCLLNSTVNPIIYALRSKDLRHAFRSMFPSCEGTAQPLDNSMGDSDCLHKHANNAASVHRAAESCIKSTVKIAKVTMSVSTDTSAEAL

[5] = Kinetic solubility in DMSO solution at pH 1.0 after 2 hrs by HPLC-UV analysis; format: physicochemical; settings: read-out: Kinetic_solubility
[6] = Kinetic solubility in DMSO solution at pH 7.4 after 2 hrs by HPLC-UV analysis; format: physicochemical; settings: for solubility kinetic at 2 h: DMSO solution, pH 7.4, read-out: Kinetic_solubility; for log(Kinetic_solubility): pH 7.4, 2 h
[7] = biological target: T1, Cannabinoid receptor 2; assay: Inverse agonist activity at recombinant human CB2 receptor expressed in CHO-K1 cells assessed as increase in […]-induced cAMP production by luminescence assay; format: functional, cell-based
Outline: (§1)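 CHO-K1 cells overexpressing human CB2, 30000 per well, left overnight at 37 °C, 5% CO2, then given compound dose–response with NKH477 (3× solution of 25 μM) to stimulate adenylate cyclase. cAMP read by enzyme-fragment-complementation chemiluminescence; response normalised to NKH477 alone as 100%. Mean ± SEM of two independent experiments in triplicate.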

[8] = biological target: T1, Cannabinoid receptor 2; assay: Inverse agonist activity at recombinant human CB2 receptor expressed in CHO-K1 cells assessed as increase in […]-induced cAMP production by luminescence assay relative to AM630; format: functional, cell-based; outline: as §1

Row | Structure (SMILES) | IC50 [1] [µM] | Kieq [2] [nM] | Ratio Ki [3] | Kieq [4] [nM] | solubility kinetic at 2 h [5] [µg/mL] | solubility kinetic at 2 h [6] [µg/mL] | log(Kinetic_solubility) [6] | IC50 [2] [µM] | EC50 [7] [µM] | Efficacy [8] [%]
1 | CCCCCn1c(=O)c(C(=O)NC23CC4CC(CC(C4)C2)C3)cc2cc(C(C)C)ccc21 | 92 | – | – | – | – | – | – | – | – | –
2 | COCCOCn1cc(C(=O)NC23CC4CC(CC(C4)C2)C3)c(=O)c2cc(C(C)C)ccc21 | – | 480 | > 20 | > 10000 | – | – | – | – | – | –
3 | CCCCCn1cc(C(=O)NC23CC4CC(CC(C4)C2)C3)c(=O)c2cc(C(C)C)ccc21 | 14 | – | – | – | 0.21 (≈ 0.483 µM) | 1 (≈ 2.3 µM) | -5.64 | – | – | –
4 | Cc1ccc(Cn2nc(C(=O)N[C@@H]3C(C)(C)[C@@H]4CC[C@@]3(C)C4)cc2-c2ccc(Cl)c(C)c2)cc1 | – | – | – | > 2820 | – | – | – | – | – | –
5 | COCCOCn1cc(C(=O)NC23CC4CC(CC(C4)C2)C3)c(=O)c2ccc(F)cc21 | – | 56 | > 177 | > 10000 | – | – | – | – | – | –
6 | CN(C)CCn1cc(C(=O)NC23CC4CC(CC(C4)C2)C3)c(=O)c2ccc(F)cc21 | 15 | 60 | 8 | 501 | 170 (≈ 414 µM) | 5.6 (≈ 13.6 µM) | -4.87 | – | – | –
7 | CC(C)c1ccc2c(c1)c(=O)c(C(=O)NC13CC4CC(CC(C4)C1)C3)cn2CCN1CCS(=O)(=O)CC1 | – | 1930 | > 5 | > 10000 | – | – | – | – | – | –
8 | CCCCCn1cc(C(=O)NC23CC4CC(CC(C4)C2)C3)c(=O)c2cc(-c3ccccc3)ccc21 | – | 3.8 | > 2660 | > 10000 | – | – | – | – | – | –
9 | COc1ccc(CNC(=O)c2c(O)c3cc(-c4cccs4)ccc3n(CCCCO)c2=O)cc1 | – | 2240 | > 4 | > 10000 | – | – | – | – | – | –
10 | CCCCCn1c(=O)c(C(=O)NC23CC4CC(CC(C4)C2)C3)c(O)c2cc(C(C)C)c(F)cc21 | 13 | 66.4 | > 150 | > 10000 | – | – | – | – | – | –
11 | O=C(NCc1ccc(F)cc1)c1c(O)c2cc(-c3ccco3)ccc2n(CCCCO)c1=O | – | 253 | 6 | 1580 | – | – | – | – | – | –
12 | CCCCCn1cc(C(=O)NC23CC4CC(CC(C4)C2)C3)c(=O)c2ccccc21 | – | 4.7 | 9 | 42.1 | – | – | – | – | – | –
13 | CCCCCn1cc(C(=O)NC23CC4CC(CC(C4)C2)C3)c(=O)c2ccc(F)cc21 | 74 | 0.8 | 38 | 30.5 | 0.05 (≈ 0.122 µM) | 0.014 (≈ 0.0341 µM) | -7.47 | – | – | –
14 | CCCCCn1cc(C(=O)NC23CC4CC(CC(C4)C2)C3)c(=O)c2cc(C(C)C)c(F)cc21 | 9 | – | – | – | – | – | – | – | – | –
15 | O=C(NCC1CCCCC1)c1c(O)c2ccccc2n(CCCCO)c1=O | – | 41.3 | 20 | 829 | – | – | – | – | – | –
16 | CCCCCn1c2c(c(O)c(C(=O)NC34CC5CC(CC(C5)C3)C4)c1=O)CCCC2 | 15 | – | – | – | 0.1 (≈ 0.242 µM) | 1.3 (≈ 3.15 µM) | -5.5 | – | – | –
17 | CCCCCn1c(=O)c(C(=O)NC23CC4CC(CC(C4)C2)C3)c(O)c2ccc(F)cc21 | 19 | 0.93 | 1380 | 1280 | 0.17 (≈ 0.399 µM) | 1.5 (≈ 3.52 µM) | -5.45 | 0.0035 | 0.0179 | < 50
18 | CC(C)c1ccc2c(c1)c(=O)c(C(=O)NC13CC4CC(CC(C4)C1)C3)cn2CCN(C)C | 5 | 146 | > 68 | > 10000 | 31.5 (≈ 72.3 µM) | 4.5 (≈ 10.3 µM) | -4.99 | – | – | –
19 | CC(C)c1cc2c(=O)c(C(=O)NC34CC5CC(CC(C5)C3)C4)cn(CCN(C)C)c2cc1F | – | 11.4 | 63 | 717 | 35.5 (≈ 78.3 µM) | 12.1 (≈ 26.7 µM) | -4.57 | – | – | –
20 | CCCCCn1c(=O)c(C(=O)NCc2ccc(OC)cc2)c(O)c2cc(-c3cccs3)ccc21 | – | 19.7 | 8 | 159 | – | – | – | – | – | –
21 | CCCCCn1c(=O)c(C(=O)NC23CC4CC(CC(C4)C2)C3)c(O)c2ccccc21 | 74 | – | – | – | 0.23 (≈ 0.563 µM) | 1.4 (≈ 3.43 µM) | -5.47 | 0.002 | 0.0024 | < 50
22 | CCCCCn1cc(C(=O)NC23CC4CC(CC(C4)C2)C3)c(=O)c2ccc(Sc3ccccc3)cc21 | – | 1.6 | 3.3 | 5.3 | – | – | – | – | – | –
23 | CCCCCn1c(=O)c(C(=O)NC23CC4CC(CC(C4)C2)C3)c(O)c2cc(C(C)C)ccc21 | 13 | 0.53 | 2350 | 1240 | 0.02 (≈ 0.0444 µM) | 1.9 (≈ 4.22 µM) | -5.38 | 0.0037 | 0.0026 | < 50
24 | O=C(NC12CC3CC(CC(C3)C1)C2)c1cn(CCN2CCS(=O)(=O)CC2)c2cc(F)ccc2c1=O | – | 246 | 8 | 1900 | – | – | – | – | – | –
